Measurements: ChEMBL document CHEMBL2021777 (J Med Chem, 2012)
Calls of active or inactive are those of the source. No cut-off for these calls is given here.

How the values were obtained:
[1] = biological target: T1, Neuronal acetylcholine receptors; alpha-3/beta-4, alpha-5, beta-2 (Homo sapiens) (UniProt P17787+P30926+P32297+P30532); assay: Antagonist activity at alpha3beta4alpha5beta2 in human SH-SY5Y cells at 10 uM by 86Rb+ flux assay; format: functional, cell-based
Outline: (§1)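 Human neuroblastoma SH-SY5Y cells endogenously express α3β4* nAChRs (α3, β4, probably α5, sometimes β2); their α7 receptors give no signal under these conditions. Cells were kept at low passage (1−26 from frozen stocks). Function was read as 86Rb+ efflux, with agonist and antagonist modes tested up to 10 μM.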

[2] = biological target: Muscarinic acetylcholine receptor M3 (Homo sapiens) (UniProt P20309); assay: Displacement of [3H]QNB from M3 receptor at 10 uM
Chain of Muscarinic acetylcholine receptor M3 (Homo sapiens) (P20309 whole entry, looked up): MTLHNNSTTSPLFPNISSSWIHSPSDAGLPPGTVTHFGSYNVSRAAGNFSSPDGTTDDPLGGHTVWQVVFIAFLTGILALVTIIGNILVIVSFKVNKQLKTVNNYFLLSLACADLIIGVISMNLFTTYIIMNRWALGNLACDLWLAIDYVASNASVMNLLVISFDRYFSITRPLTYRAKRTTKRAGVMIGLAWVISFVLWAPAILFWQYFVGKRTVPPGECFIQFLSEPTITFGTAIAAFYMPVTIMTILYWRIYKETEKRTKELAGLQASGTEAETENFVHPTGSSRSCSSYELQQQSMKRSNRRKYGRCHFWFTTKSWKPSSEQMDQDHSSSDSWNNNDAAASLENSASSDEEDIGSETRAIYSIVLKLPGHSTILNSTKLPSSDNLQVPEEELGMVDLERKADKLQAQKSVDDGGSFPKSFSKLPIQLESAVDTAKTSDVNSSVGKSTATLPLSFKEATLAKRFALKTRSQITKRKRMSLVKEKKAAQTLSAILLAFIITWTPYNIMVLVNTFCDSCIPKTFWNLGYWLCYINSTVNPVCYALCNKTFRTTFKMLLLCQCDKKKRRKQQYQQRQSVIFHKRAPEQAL

Cytochrome P450 2C19 = Cytochrome P450 2C19 (Homo sapiens, UniProt P33261); assay: Inhibition of CYP2C19 up to 10 uM; format: ADME
Chain of Cytochrome P450 2C19 (P33261 whole entry, canonical isoform): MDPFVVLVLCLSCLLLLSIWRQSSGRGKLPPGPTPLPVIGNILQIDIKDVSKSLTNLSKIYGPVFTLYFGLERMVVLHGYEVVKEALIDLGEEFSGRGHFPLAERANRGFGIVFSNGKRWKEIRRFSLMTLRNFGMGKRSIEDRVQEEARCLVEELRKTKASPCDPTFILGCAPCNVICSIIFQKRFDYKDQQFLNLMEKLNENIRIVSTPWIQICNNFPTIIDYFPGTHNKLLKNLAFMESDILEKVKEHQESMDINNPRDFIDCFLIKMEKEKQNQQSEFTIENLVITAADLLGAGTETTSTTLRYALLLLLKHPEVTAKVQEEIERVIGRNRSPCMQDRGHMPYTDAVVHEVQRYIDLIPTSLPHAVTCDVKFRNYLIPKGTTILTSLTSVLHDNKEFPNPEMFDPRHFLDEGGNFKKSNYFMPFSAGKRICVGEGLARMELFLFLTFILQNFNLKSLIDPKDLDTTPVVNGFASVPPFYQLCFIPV
Outline: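 Percent inhibition of CYP isoforms (CYP1A, CYP2C9, CYP2C19, CYP2D6, CYP3A; CYP1A2 reported) with test compound at concentrations up to 10 μM.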

[3] = biological target: D(3) dopamine receptor (Homo sapiens) (UniProt P35462); assay: Displacement of [3H]N-methylspiperone from D3 at 10 uM
Chain of D(3) dopamine receptor (Homo sapiens) (P35462 whole entry): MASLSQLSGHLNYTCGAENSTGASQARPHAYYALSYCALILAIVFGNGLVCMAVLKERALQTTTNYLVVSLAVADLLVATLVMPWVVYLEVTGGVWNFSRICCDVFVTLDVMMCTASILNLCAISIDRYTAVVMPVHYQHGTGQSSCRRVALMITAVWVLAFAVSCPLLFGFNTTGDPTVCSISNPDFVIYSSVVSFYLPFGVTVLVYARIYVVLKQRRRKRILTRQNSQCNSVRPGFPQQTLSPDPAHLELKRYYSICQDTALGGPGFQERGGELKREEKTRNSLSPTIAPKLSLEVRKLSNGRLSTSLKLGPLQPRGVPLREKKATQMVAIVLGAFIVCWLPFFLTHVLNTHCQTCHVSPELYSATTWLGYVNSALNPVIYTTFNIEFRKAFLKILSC

[4] = biological target: T2, Neuronal acetylcholine receptor; alpha4/beta2 (Homo sapiens, UniProt P17787+P43681); assay: Antagonist activity at human alpha4beta2 nAChR expressed in SH-EP1 cells assessed as inhibition of carbamylcholine induced 86Rb+ ion efflux preincubated for 10 mins prior to carbamylcholine-induction measured after 5 mins by flip-plate technique; format: functional, cell-based
Outline: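 SH-EP1 human epithelial cells stably transfected with separate human α4 and β2 subunit cDNAs express a mixed population of high-sensitivity (2:3 α4:β2) and low-sensitivity (3:2) α4β2-nAChRs. Cells were kept at low passage (1−26 from frozen stocks). Function was read as 86Rb+ ion flux.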

[5] = biological target: T3, Muscarinic acetylcholine receptor M2 (Homo sapiens) (UniProt P08172); assay: Displacement of [3H]QNB from M2 receptor at 10 uM
T3 sequence (whole entry): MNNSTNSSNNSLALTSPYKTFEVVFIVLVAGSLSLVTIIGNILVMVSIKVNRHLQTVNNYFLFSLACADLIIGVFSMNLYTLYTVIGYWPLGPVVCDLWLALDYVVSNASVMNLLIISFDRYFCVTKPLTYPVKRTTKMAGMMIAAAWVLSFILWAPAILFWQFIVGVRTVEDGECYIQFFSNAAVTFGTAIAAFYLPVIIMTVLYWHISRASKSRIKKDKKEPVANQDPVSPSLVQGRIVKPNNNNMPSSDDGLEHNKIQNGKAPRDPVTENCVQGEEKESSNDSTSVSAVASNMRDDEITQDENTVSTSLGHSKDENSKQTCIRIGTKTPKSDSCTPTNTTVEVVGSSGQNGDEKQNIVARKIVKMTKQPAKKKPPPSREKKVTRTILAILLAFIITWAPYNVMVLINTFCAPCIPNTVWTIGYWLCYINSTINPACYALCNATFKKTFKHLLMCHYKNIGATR

[6] = biological target: Histamine H1 receptor (Homo sapiens) (UniProt P35367); assay: Displacement of [3H]Pyrilamine from H1 histamine receptor at 10 uM
[7] = biological target: Neuronal acetylcholine receptor; alpha3/beta4 (Rattus norvegicus, UniProt P04757+P12392); assay: Displacement of [3H] epibatidine from rat alpha3beta4 nAChR by beta scintillation counting; format: protein-complex assay
Chain of Neuronal acetylcholine receptor; alpha3/beta4 (P04757 whole entry): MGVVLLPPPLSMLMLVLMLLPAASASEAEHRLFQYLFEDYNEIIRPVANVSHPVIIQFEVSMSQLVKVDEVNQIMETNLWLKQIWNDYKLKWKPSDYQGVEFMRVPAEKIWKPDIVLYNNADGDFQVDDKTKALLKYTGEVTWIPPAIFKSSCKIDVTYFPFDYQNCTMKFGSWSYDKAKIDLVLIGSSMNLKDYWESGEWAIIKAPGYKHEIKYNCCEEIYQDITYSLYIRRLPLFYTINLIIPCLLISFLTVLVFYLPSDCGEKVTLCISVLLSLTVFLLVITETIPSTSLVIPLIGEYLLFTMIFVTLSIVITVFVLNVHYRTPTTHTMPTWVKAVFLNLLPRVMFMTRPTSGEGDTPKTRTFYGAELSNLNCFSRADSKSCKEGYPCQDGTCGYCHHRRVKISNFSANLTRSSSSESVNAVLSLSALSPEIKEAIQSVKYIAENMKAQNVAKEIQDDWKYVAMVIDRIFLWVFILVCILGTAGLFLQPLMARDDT
Chain of Neuronal acetylcholine receptor; alpha3/beta4 (P12392 whole entry): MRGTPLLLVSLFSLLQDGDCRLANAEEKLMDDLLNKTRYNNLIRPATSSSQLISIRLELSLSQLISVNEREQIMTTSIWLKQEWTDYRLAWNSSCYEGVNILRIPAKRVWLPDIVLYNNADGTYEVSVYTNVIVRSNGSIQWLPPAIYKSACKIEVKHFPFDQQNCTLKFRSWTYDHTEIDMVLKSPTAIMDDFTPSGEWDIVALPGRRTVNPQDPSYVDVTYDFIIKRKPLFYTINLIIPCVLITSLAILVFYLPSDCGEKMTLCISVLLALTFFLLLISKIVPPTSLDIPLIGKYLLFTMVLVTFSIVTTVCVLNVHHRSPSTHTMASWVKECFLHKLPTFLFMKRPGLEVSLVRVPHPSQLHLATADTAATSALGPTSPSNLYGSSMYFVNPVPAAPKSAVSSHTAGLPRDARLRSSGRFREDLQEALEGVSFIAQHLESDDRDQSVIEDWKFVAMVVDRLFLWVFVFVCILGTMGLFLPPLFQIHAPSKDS

[8] = Displacement of [3H]DTG from sigma2 receptor at 10 uM
[9] = biological target: 5-hydroxytryptamine receptor 7 (Homo sapiens) (UniProt P34969); assay: Displacement of [3H]LSD from 5-HT7 at 10 uM
[10] = biological target: Mu-type opioid receptor (Homo sapiens) (UniProt P35372); assay: Displacement of [3H]DAMGO from mu opioid receptor at 10 uM
Chain of Mu-type opioid receptor (Homo sapiens) (P35372 whole entry): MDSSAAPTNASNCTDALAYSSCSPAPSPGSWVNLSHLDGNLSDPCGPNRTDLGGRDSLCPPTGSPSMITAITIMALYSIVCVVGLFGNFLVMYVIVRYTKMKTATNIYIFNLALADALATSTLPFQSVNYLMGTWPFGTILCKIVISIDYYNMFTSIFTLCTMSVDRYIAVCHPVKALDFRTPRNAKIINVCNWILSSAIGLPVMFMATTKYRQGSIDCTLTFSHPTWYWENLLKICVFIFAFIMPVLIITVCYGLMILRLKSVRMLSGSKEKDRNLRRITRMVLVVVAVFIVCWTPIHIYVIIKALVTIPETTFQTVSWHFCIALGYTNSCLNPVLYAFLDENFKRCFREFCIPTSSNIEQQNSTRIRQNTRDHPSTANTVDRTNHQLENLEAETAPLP

[11] = biological target: Neuronal acetylcholine receptor; alpha4/beta2 (Rattus norvegicus, UniProt P09483+P12390); assay: Displacement of [3H] epibatidine from rat alpha4beta2* nAChR in rat forebrain by beta scintillation counting
[12] = biological target: T2, Neuronal acetylcholine receptor; alpha4/beta2; assay: Agonist activity at human high sensitive and low sensitive alpha4beta2 nAChR expressed in SH-EP1 cells assessed as 86Rb+ ion efflux by flip-plate technique relative to sazetidine-A; format: functional, cell-based
Outline: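 SH-EP1-hα4β2 cells (stably transfected human α4 and β2, low passage 1−26) express mixed high- and low-sensitivity α4β2-nAChRs. Efficacy was measured by 86Rb+ flux on this mixed population. High-sensitivity efficacy was extrapolated by defining a reference agonist as 100% full agonist at the HS receptor.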

[13] = biological target: T4, 5-hydroxytryptamine receptor 2C (Homo sapiens) (UniProt P28335); assay: Displacement of [3H]Mesulergine from 5-HT2C at 10 uM
T4 sequence (whole entry): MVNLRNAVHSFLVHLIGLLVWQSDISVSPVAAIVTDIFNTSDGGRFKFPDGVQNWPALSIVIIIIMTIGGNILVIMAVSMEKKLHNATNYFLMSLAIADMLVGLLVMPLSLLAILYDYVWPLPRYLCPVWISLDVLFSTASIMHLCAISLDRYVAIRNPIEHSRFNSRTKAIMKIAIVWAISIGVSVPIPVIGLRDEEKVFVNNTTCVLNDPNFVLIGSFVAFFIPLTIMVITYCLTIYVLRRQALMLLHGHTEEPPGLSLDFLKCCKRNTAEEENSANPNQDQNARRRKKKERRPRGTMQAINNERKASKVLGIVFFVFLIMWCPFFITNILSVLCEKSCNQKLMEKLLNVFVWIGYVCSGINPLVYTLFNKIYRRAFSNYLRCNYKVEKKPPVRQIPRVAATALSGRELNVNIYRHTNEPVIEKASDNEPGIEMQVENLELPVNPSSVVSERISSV

[14] = biological target: D(1A) dopamine receptor (Homo sapiens) (UniProt P21728); assay: Displacement of [3H][…] from D1 at 10 uM
[15] = biological target: T1, Neuronal acetylcholine receptors; alpha-3/beta-4, alpha-5, beta-2 (Homo sapiens); assay: Agonist activity at alpha3beta4alpha5beta2 in human SH-SY5Y cells at 10 uM by 86Rb+ flux assay; format: functional, cell-based; outline: as §1
[16] = biological target: T5, 5-hydroxytryptamine receptor 3A (Homo sapiens) (UniProt P46098); assay: Displacement of [3H]LY278584 from 5-HT3 at 10 uM
T5 sequence (whole entry): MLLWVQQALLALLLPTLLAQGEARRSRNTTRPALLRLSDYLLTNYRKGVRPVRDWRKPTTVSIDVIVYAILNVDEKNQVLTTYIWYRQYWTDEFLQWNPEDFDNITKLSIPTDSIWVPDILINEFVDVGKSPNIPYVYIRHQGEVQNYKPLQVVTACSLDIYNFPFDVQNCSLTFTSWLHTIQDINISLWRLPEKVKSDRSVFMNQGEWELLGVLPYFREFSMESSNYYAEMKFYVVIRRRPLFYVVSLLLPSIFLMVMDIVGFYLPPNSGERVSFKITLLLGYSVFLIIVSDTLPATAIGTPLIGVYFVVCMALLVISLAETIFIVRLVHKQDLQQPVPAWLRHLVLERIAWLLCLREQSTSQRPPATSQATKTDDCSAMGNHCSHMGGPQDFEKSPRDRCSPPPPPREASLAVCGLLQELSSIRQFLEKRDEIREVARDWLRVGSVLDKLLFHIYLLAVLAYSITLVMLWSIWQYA

T1 sequence (P17787 whole entry, looked up): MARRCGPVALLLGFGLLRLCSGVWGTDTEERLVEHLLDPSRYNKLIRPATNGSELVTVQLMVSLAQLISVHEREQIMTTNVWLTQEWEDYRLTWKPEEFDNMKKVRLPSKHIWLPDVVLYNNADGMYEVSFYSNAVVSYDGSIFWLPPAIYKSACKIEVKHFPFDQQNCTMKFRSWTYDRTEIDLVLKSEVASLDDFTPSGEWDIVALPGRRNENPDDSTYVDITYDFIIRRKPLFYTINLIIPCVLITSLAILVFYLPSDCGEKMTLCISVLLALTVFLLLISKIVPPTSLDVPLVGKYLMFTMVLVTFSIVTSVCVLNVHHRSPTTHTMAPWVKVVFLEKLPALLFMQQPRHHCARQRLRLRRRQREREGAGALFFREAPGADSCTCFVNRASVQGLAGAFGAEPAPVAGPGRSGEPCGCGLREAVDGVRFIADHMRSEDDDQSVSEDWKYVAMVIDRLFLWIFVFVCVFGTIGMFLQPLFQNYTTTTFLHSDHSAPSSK
T1 sequence (P30532 whole entry, looked up): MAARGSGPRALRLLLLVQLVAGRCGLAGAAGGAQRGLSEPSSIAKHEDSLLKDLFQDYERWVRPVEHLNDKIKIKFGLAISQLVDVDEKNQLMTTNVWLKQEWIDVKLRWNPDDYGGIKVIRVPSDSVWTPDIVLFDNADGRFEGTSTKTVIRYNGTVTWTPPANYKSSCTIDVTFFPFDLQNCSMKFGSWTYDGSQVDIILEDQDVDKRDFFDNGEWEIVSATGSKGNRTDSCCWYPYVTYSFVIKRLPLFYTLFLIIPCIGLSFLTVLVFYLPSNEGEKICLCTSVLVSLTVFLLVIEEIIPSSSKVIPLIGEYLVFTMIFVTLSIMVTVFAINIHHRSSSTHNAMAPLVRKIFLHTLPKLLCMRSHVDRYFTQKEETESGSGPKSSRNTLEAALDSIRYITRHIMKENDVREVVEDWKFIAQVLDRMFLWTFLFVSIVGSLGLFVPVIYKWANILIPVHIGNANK
T1 sequence (P30926 whole entry, looked up): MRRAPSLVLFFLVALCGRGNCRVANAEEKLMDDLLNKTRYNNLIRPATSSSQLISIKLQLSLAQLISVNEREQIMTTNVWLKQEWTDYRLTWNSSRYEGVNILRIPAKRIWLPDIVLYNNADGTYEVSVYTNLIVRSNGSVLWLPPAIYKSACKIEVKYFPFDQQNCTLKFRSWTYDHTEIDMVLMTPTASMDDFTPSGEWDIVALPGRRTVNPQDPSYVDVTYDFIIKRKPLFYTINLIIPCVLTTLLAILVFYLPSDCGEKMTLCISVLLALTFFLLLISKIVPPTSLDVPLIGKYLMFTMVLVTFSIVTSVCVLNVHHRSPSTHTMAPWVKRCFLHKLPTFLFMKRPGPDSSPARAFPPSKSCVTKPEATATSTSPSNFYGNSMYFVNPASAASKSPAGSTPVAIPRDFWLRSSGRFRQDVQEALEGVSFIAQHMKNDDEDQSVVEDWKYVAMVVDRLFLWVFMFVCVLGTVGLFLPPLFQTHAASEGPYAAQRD
T1 sequence (P32297 whole entry, looked up): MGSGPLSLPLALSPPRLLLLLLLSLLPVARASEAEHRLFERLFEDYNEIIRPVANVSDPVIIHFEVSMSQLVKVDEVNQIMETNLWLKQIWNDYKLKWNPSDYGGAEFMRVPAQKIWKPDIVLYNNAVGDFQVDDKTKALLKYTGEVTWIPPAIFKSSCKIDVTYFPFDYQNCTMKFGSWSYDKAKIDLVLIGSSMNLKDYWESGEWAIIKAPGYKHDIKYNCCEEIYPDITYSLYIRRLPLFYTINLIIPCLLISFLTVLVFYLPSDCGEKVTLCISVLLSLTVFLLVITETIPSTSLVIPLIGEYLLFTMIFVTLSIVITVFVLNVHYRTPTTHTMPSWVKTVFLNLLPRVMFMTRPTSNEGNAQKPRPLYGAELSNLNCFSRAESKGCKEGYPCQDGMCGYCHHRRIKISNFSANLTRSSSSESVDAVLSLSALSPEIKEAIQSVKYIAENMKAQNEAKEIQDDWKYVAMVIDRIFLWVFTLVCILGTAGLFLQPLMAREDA

Compound: COCC[C@H]1C[C@@H]1c1cncc(OC[C@@H]2CCN2)c1
- Activity [1]: inactive
- inhibition [2]: 9.6%
- inhibition (INH) (Cytochrome P450 2C19): <= 25%
- inhibition [3]: 84.5%
- IC50 [4]: 5.6 nM
- inhibition [5]: 0.5%
- inhibition [6]: -4.8%
- Ki [7]: > 10000 nM
- inhibition [8]: 15%
- inhibition [9]: 22.7%
- inhibition [10]: -5.6%
- Ki [11]: 0.3 nM
- Efficacy [12]: 6%
- inhibition [13]: 33.8%
- inhibition [14]: 90.3%
- Activity [15]: inactive
- inhibition [16]: 42.4%

Compound: OCC[C@H]1C[C@@H]1c1cncc(OC[C@@H]2CCN2)c1
- Activity [1]: inactive
- inhibition [2]: 0%
- inhibition (INH) (Cytochrome P450 2C19): <= 25%
- inhibition [3]: 66.2%
- IC50 [4]: 9.4 nM
- inhibition [5]: -8.4%
- inhibition [6]: 41.4%
- Ki [7]: 6520 nM
- inhibition [8]: 10%
- inhibition [9]: 24.9%
- inhibition [10]: 0.4%
- Ki [11]: 0.5 nM
- Efficacy [12]: 21%
- inhibition [13]: 2.4%
- inhibition [14]: 51.2%
- Activity [15]: inactive
- inhibition [16]: 38.3%

Compound: CNC(=O)OCC[C@H]1C[C@@H]1c1cncc(OC[C@@H]2CCN2)c1
- Activity [1]: inactive
- inhibition [2]: 30.2%
- inhibition (INH) (Cytochrome P450 2C19): <= 25%
- inhibition [3]: 12.3%
- IC50 [4]: 18.2 nM
- inhibition [5]: -0.6%
- inhibition [6]: 30.5%
- Ki [7]: > 10000 nM
- inhibition [8]: -4.2%
- inhibition [9]: 32.1%
- inhibition [10]: 37.3%
- Ki [11]: 1.7 nM
- Efficacy [12]: 17%
- inhibition [13]: 6.3%
- inhibition [14]: 2.1%
- Activity [15]: inactive
- inhibition [16]: 23.5%
